Screening results as filed in PubChem.
Only some compounds are listed: those with a hit (about 2.4% of all), similar ones and a draw of the others.
PP5 primary – PP5 phosphatase inhibitors, primary screen, biochemical, fluorescence. purified PP5c, OMFP substrate fluorescence. inhibition, % at 6.7 µM. actives 0.18% (n = 320,000);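 active means inhibition above the campaign's mean inhibition across all tested compounds plus 3 SD, cut at about 9.5% in these data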;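 further: 0% = DMSO only and 100% = 100 µM cantharidin control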
pCIP destab – p/CIP-EGFP fusion destabilizers, primary screen, fluorescence, F442A cells. Q05BA5. 16 h. decrease of EGFP signal, % at 10 µM. actives 0.01% (n = 290,000). AID 1984, 2009;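 active means EGFP signal decrease of at least 30% at 10 µM or well 3 SD below plate mean, unless failing retest; inactive means the rest, including hits failing retest or dose response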
Fh CTSL1 inh – Fasciola hepatica cathepsin L1 inhibitors, primary screen, counter-screen for PFM18AAP inhibitor project, biochemical, QFRET, fluorogenic peptide substrate; recombinant F. hepatica cathepsin L1, Z-Leu-Arg-MCA fluorescence; inhibition, % at 5.96 µM; actives 0.49% (n = 300,000);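 active means inhibition above the mean of all tested compounds plus 3 SD, set per screening campaign, cut at about 17% in these data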;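 further: 0% = plate median of test compound wells and 100% = 1 µM Z-Phe-Ala-diazomethylketone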
T cruzi inh – inhibitors of intracellular T. cruzi growth, primary screen, luminescence, NIH3T3 host cells; T. cruzi beta-gal in NIH3T3, 90 h; inhibition, % (concentration not given with the values); actives 1.4% (n = 300,000);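 active means mean inhibition across valid replicates above about 55%, limit read from the data; inconclusive means mean below that limit but half or more replicates reach it; inactive means mean below it, under half of replicates reach it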;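 further: signal also drops with host cell toxicity which is not excluded here; 0% = plate median of DMSO wells and 100% = zero luminescence signal; higher percent means less beta-gal luminescence so fewer parasites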
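System: Mouse NIH/3T3 fibroblasts infected with β-gal-expressing T. cruzi Tulahuen C4 | Quantity: NIH/3T3 cells, 5,000 per well | Reagent: 5000 reporter trypomastigotes per well | Dosing: Compound pinned at 50 nL/well, DMSO | Schedule: 3 h host attachment, then at least 90 h co-culture | Detection: GalScreen luminescence, 60 min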
GASC-1 inh – inhibitors of GASC-1 histone demethylase, primary screen, biochemical, fluorescence, DELFIA europium | actives 0.069% (n = 330,000) | inhibition, % at 2.35 µM | AID 2099, 2009 | Lysine-specific demethylase 4C (Homo sapiens), Q9H3R0 | GST-JMJD2C(1-420) H3K9me3 demethylation;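 active means more than half of a compound's replicate wells show inhibition beyond 50%, single wells judged on their own value; inconclusive means some, but no more than half, of replicates pass 50% inhibition; inactive means no replicate passes 50% inhibition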;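 further: signal counts dimethyl H3K9 product captured on neutravidin plate; 0% = median of DMSO wells and 100% = 0.3 times that DMSO median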
Target sequence (Q9H3R0 1-420 limits assumed): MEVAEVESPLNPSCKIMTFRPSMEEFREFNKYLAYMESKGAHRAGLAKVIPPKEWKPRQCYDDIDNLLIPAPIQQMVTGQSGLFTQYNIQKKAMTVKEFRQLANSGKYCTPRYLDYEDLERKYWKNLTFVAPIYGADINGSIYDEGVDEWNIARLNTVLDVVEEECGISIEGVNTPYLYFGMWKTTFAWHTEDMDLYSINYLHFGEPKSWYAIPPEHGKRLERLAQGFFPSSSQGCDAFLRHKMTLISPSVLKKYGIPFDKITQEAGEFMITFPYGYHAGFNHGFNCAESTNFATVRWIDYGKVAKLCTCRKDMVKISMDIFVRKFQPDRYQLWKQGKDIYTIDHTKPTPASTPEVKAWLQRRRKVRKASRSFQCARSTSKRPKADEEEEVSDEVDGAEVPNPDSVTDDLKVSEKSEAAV
Cardio protect – cardioprotection against H2O2-induced cell death, primary screen, uHTS, H9c2 cells, ATPLite luminescence. protection from H2O2 cell death, % at 20 µM. AID 588492, 2011. actives 0.63% (n = 360,000). H9c2 cardiomyocytes, H2O2 injury protection, 2 h;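 active means compounds giving at least 50% protection of heart cells from peroxide-induced death in the single-dose screen, raw or plate-pattern-corrected value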;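 further: 0% = DMSO wells with peroxide and 100% = DMSO wells without peroxide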
The depositor's hits bear a star; ? = inconclusive; nt = no result shown.

SMILES	PP5 primary	pCIP destab	Fh CTSL1 inh	T cruzi inh	GASC-1 inh	Cardio protect
CC(C)N1CCN(Cc2ccc3c(c2)Cc2ccccc2-3)CC1CCO (configuration not stated)	1	-5	-3	58*	1	26
O=C(C(Cc1ccccc1)N1C(=O)C2C3C=CC(C3)C2C1=O)N1CCCCCC1 (configuration not stated)	-1	-3	4	-7	11	2
COc1ccc(NC(=O)C(=O)NNC(=O)c2cccs2)cc1	0	0	19*	-12	1	8
O=C1C=C(N2CCOCC2)c2ccccc2C1=O	9	-26	112*	-33	13	-17
Cc1cc(C)c2ccc(/C=N/O)nc2c1O	3	-11	-4	-6	0	3
CCOC(=O)c1c(C)n(C)c2ccc(OCC(O)CNCCc3ccccc3)cc12 (configuration not stated)	3	0	-2	55*	-17	-2
COc1ccc(NC(=O)c2c(N)no[n+]2[O-])cc1	-1	11	3	39	-1	-2
COc1cccc(-c2cnc3c(NC=O)cc(-c4cc(C)c(O)c(C)c4)cn23)c1	nt	nt	nt	nt	nt	67*
Cc1ccc(Cl)cc1N1CCN(S(=O)(=O)c2c(C)[nH]c(C)c2C(=O)N2CCCCC2)CC1	2	16	-2	-4	5	3
CCn1c(/C=C/Nc2ccccc2)[n+](CC)c2ccc(Cl)cc21	2	11	9	-8	0	-19
CCN(C[C@H]1N[C@@](Cc2ccccc2)(C(=O)OC)[C@H]2C(=O)N(Cc3ccccc3)C(=O)[C@@H]12)S(=O)(=O)c1ccc(-c2ccccc2)cc1	nt	nt	nt	nt	-16	-4
c1cncc(CNc2nc(-c3cccnc3)nc3ccccc23)c1	4	3	-1	4	9	14
CCCN(CCC)c1nc(C#N)nc(N(CCC)CCC)n1	0	2	18*	-8	3	-4
COc1cccc(-c2cnc3c(NC=O)cc(-c4ccccc4)cn23)c1	nt	nt	nt	nt	nt	6
Cc1cc(C)cc(N=Cc2ccc([N+](=O)[O-])s2)c1	0	-16	4	37	6	-13
CCC(=O)N1c2ccc(S(=O)(=O)NC3CCCCC3)cc2CC1C (configuration not stated)	1	-13	2	3	10	-8
CC(/C=N/NC(=O)c1nnn(-c2nonc2N)c1CN1CCCCC1)=C\c1ccccc1	4	-13	2	20	-1	3
Clc1ccc(OCCCN2CCc3ccccc3C2)c(Br)c1	4	-6	3	32	-20	-3
CCOC(=O)c1c(NC(=O)CSc2ncccn2)sc2c1CCN(Cc1ccccc1)C2	nt	-1	nt	56*	-8	-3
CCN(CC)C(=O)C1=C(C)N(Cc2ccc(F)cc2)C(=O)C(CC(=O)NCCN2CCOCC2)C1 (configuration not stated)	nt	nt	nt	nt	nt	-4
COc1ccc(-n2nc(C(=O)NCC(=O)Nc3cc(OC)c(OC)c(OC)c3)c3ccccc3c2=O)cc1Cl	3	-6	3	34	13	58*
COC(=O)c1ccc(N2CCOCC2)c(NC(=O)c2cccnc2)c1	1	-3	2	?	-2	0
COc1ccc(S(=O)(=O)N2CCCC(C(=O)N3CCN(Cc4ccccc4)CC3)C2)cc1Cl (configuration not stated)	nt	nt	nt	nt	nt	-2
COc1ccc(-n2nc([N+](=O)[O-])c(=NCCc3ccc(Cl)cc3)n2O)cc1	1	-8	6	67*	6	1
CCN(CC)CCN(C(=O)c1ccc2c(c1)CCCC2)c1nc2cc(OC)c(OC)cc2s1	17*	1	12	26	-8	-12
SMILES	PP5 primary	pCIP destab	Fh CTSL1 inh	T cruzi inh	GASC-1 inh	Cardio protect
Cc1ccc(S(=O)(=O)/N=C2\C=C(Nc3cccc(C(=O)O)c3)C(=O)c3ccccc32)cc1	9	4	63*	7	3	-14
O=C(COC(=O)c1ccccn1)Nc1ncc(C(F)(F)F)cc1Cl	2	-3	-5	-25	30	1
O=C(Cc1cccc(NC(=O)C2CCCN(C(=O)c3ccccc3)C2)c1)Nc1ccc(C(=O)N2CCOCC2)cc1 (configuration not stated)	nt	nt	nt	nt	nt	7
CSc1ncnc2c1ncn2CCCNCCCN1CCCC1=O	nt	nt	nt	nt	nt	-1
COC(=O)C1=CN(c2ccc(OC)cc2)C=C(C(=O)OC)C1c1ccc([N+](=O)[O-])cc1	nt	-6	nt	60*	3	1
COc1cccc(Nc2nc(N)nc(CCl)n2)c1	1	-6	-1	69*	8	10
COc1ccc(C2CC(c3ccccc3)=NN2C(=O)COC(=O)c2ccc(Cl)nc2)cc1 (configuration not stated)	3	-12	-6	11	1	7
Cc1ccc(NC(=O)C2CC(=O)N(c3ccccc3Cl)C2)cc1S(=O)(=O)N1CCOCC1 (configuration not stated)	nt	nt	nt	nt	nt	-3
O=C(CNC(=O)C1CCCCC1)OCC(=O)c1ccc(Cl)s1	-1	3	18*	-16	-4	10
CN(C(=O)c1cccc(NC(=O)Cc2ccc(NC(=O)C3CCN(C(=O)C4CCC4)CC3)cc2)c1)C1CC1	nt	nt	nt	nt	nt	2
COc1ccc2ccccc2c1C(=O)/C=C\c1ccoc1	0	1	23*	-7	-18	6
O=C(N/N=C/c1ccco1)c1cc(-c2ccccc2)nc2ccccc12	-2	-8	3	-13	37	1
Cc1ccc(-c2csc(N3CCC[C@@H]3C(=O)NCCn3c(-c4ccncc4)nc4ccccc43)n2)cc1	3	-3	-1	41	2	69*
CN(C(=O)CN1C(=O)c2ccccc2S1(=O)=O)C1CCCCC1	nt	nt	nt	nt	-3	-4
Cc1ccc(-c2n[nH]c(=O)c3ccccc23)cc1N	7	0	3	2	21	68*
c1ccc(CN2CCC(Nc3ncnc4sccc34)CC2)cc1	0	-2	4	25	1	-2
O=C(O)CNc1nc(-c2ccccc2)nc2c1oc1ccccc12	-4	1	2	6	-6	1
COc1ccccc1/C=N\NC(=O)c1ccc(COc2ccc(C)c(C)c2)o1	2	nt	-1	9	-3	2
CCOc1ccc(-c2cnc(N)n2C)cc1	0	12	2	-3	-4	10
